# In the library only some 3.5% were active in any assay of this set; here they are far more common.
# RGS4 block: human RGS4 inhibition. P49798. HEK293 M3R/RGS4 inducible, Fluo-4 calcium flux; active compounds read high; triggered by carbachol at its EC20. actives 0.45% (n = 310,000). B-score at 10 µM;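 active means B-score, a plate-corrected calcium signal, over three deviations above library mean, with baseline fluorescence within five deviations of library mean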;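 further: RGS4 expression induced by doxycycline in cells with stable M3 receptor; B-score is computed from the integrated fluorescence ratio over baseline after carbachol; higher B-score means a larger calcium signal and so more RGS4 inhibition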
# Target sequence (P49798 whole entry, looked up): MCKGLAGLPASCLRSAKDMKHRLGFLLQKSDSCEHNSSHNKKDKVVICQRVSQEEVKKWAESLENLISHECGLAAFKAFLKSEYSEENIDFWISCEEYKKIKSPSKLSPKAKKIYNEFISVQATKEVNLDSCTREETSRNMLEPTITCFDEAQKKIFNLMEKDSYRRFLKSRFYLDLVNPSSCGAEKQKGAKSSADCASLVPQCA
# RGS4 pot: potentiators or activators of RGS4; HEK293 M3R/inducible RGS4, carbachol calcium flux Fluo4; active compounds read low; B-score at 10 µM; actives 0.92% (n = 310,000); AID 463111;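 active means B-score of the integrated calcium signal more than 4 SD below the library mean, with starting fluorescence not abnormally high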;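 further: negative B-score means reduced calcium response which marks RGS4 activation or potentiation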
#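 test system = M3R-expressing HEK293 line, RGS4 induced by doxycycline | probe or stimulus = carbachol at ECmax as muscarinic agonist stimulus | timing = dye loading 30 min 37 °C, buffer rest 30 min RT | signal = calcium dye Fluo4 fluorescence | evaluation = B score from integrated fluorescence ratio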
# MrgX1 agonist: agonists of human MrgX1 receptor; B-score at 10 µM; AID 588627; actives 0.44% (n = 310,000); Q96LB2; MrgX1-HEK293 cells, Fluo-4 calcium fluorescence, agonist mode; active compounds read high;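 active means calcium response B-score plate-corrected fluorescence ratio at least 3 library SD, with starting fluorescence B-score inside 5 SD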
# Target sequence (Q96LB2 whole entry, looked up): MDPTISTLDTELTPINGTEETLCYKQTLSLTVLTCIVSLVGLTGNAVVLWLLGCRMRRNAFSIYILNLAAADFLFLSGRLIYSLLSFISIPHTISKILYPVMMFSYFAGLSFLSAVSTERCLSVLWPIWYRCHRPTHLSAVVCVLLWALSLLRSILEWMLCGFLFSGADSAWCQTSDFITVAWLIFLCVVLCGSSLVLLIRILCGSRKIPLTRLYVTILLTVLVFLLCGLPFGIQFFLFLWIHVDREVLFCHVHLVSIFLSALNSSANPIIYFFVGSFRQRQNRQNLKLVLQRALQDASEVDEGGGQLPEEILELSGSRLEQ
#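 Test system: HEK293 cells stably expressing human MrgX1 receptor; Input: fifteen thousand cells per well; Dosing: compound delivered in addition one of three; Schedule: overnight seeding, then 1 h dark dye loading; Technique: Fluo-4 NW calcium fluorescence; Measure: B-scored fluorescence response ratio; Controls: positive and negative controls per plate.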
# MrgX1 allo act: human MrgX1 positive allosteric modulation, primary screen; Q96LB2; MrgX1-HEK293, Fluo-4 calcium flux, FDSS; active compounds read high; B-score at 10 µM; actives 0.63% (n = 310,000); AID 588675;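 active means plate-corrected calcium response at least 3 library SD above typical, normal starting fluorescence, not activating the receptor alone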;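 further: compound read alongside a low EC10 to EC30 dose of BAM8-22 agonist; peak minus trough fluorescence over baseline measured at the second addition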
# MrgX1 antag: antagonists of human MrgX1 receptor; B-score at 10 µM; AID 588676; MRGX1-HEK293 calcium flux, Fluo-4, BAM8-22 antagonism; active compounds read low; Q96LB2; actives 1.3% (n = 310,000);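 active means calcium-response B-score plate-corrected more than 3 library SD below zero, starting fluorescence within 5 deviations, no agonist response on first addition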;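 further: peak minus trough fluorescence over baseline after final BAM8-22 challenge near maximal dose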
# MrgX1 PAM conf: human MrgX1 positive allosteric modulation, re-confirmation; AID 602413; actives 13% (n = 1,200); shares compounds with MrgX1 allo act; MrgX1-HEK293, Fluo-4 calcium fluorescence, FDSS; activation (ratio percentage), % at 10 µM;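 active means ratio at least 3 SD above the weak peptide control, stable starting fluorescence, no direct agonism earlier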;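 further: compound followed by low BAM8-22 agonist challenge near EC20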
# MrgX1 ant reconf: confirmation of human MrgX1 receptor antagonists | shares compounds with MrgX1 antag | MrgX1-HEK293, BAM8-22 calcium flux, Fluo-4; active compounds read low | remaining BAM8-22 calcium response % of control (active compounds read low), % at 10 µM | actives 19% (n = 2,300) | AID 602420;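 active means remaining agonist calcium response no higher than 100% minus 3 SD of agonist-only control wells, with starting fluorescence near control levels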;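 further: agonist BAM8-22 given at a near maximal EC90 to ECmax level; peak minus minimum fluorescence divided by baseline after agonist addition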
# HEK293 Ca flux: MrgX1 antagonist counter-screen hit in parental HEK293 cells | shares compounds with MrgX1 antag | Fluo-4 calcium fluorescence, FDSS | fluorescence ratio F(max-min)/F0 at 10 µM | actives 2% (n = 4,000);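 active means duplicate-averaged calcium fluorescence ratio at least three times the standard deviation of buffer wells, a nonspecific response in parental cells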
# HEK293 Ca counter: counter-screen for MrgX1 allosteric activators: effect in parental HEK293 cells | shares compounds with MrgX1 antag | actives 0.4% (n = 4,000) | parental HEK293 calcium flux, Fluo-4 fluorescence ratio; active compounds read high | fluorescence ratio F(max-min)/F0 at 10 µM;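 active means calcium fluorescence ratio, averaged over duplicates, at least 3 SD of the buffer-well ratio, meaning a nonspecific response in receptor-free cells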;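 further: untransfected parental HEK293 lacking MrgX1 used as counterscreen for MrgX1 allosteric activators; fluorescence change taken during the second addition on a kinetic imager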
# HEK293 Ca cntr2: counter-screen for MrgX1 activators: effect in parental HEK293 cells; shares compounds with MrgX1 antag; Fluo-4 calcium fluorescence (FDSS); active compounds read high; fluorescence ratio F(max-min)/F0 at 10 µM; actives 8.7% (n = 4,000);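 active means calcium fluorescence ratio at least three times the spread of buffer wells, meaning a non-specific response in parental cells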
# A number is an active result; i = inactive; nt = not tested or not shown.
SMILES,RGS4 block,RGS4 pot,MrgX1 agonist,MrgX1 allo act,MrgX1 antag,MrgX1 PAM conf,HEK293 Ca flux,HEK293 Ca counter,HEK293 Ca cntr2,others
NS(=O)(=O)c1ccc(CNC(=O)c2scc3c2CCCC3)cc1,i,i,i,i,i,nt,nt,nt,nt,
CSc1ccccc1NC(=O)c1ccccc1N(C)S(C)(=O)=O,i,i,i,8.17,i,10.0%,i,i,i,
Cc1ccc2[nH]c(=O)c(CN(CC3CCCO3)C(=O)c3cccs3)cc2c1 (configuration not stated),i,i,i,35,i,i,i,i,i,
CC(OC(=O)c1ccncc1)C(=O)NC1CCCC1 (configuration not stated),i,i,i,i,-10,nt,i,i,i,MrgX1 ant reconf=i
CCN1CCN(CCNC(=O)c2ccc3c(c2)N(Cc2ccc(F)cc2)C(=O)/C(=C/c2ccccc2)S3)CC1,i,i,i,20.9,-16,i,i,i,i,MrgX1 ant reconf=65.7%
COc1ccc(C2CC(c3ccc(Br)cc3)=NN2C(=O)c2cccnc2)cc1 (configuration not stated),i,i,i,i,i,nt,nt,nt,nt,
NC(=O)c1ccsc1NC(=O)COC(=O)Cc1c[nH]c2ccccc12,i,i,i,8.9,i,27%,i,i,i,
COc1cc(/C=C/c2[nH]c(=O)[nH]c(=O)c2[N+](=O)[O-])ccc1OCCC(C)C,i,i,i,i,i,nt,nt,nt,nt,
OCc1nc2ccccc2n1/N=C/c1cccs1,i,i,i,i,i,nt,nt,nt,nt,
Cc1cccc(-n2cnc3cc(C(=O)N4CCc5ccccc54)ccc32)c1,i,i,i,7.52,i,i,i,i,i,
C=C(C)COc1ccc2c(C)c(CCC(=O)N3C[C@H]4C[C@@H](C3)c3cccc(=O)n3C4)c(=O)oc2c1,i,i,i,28,i,i,i,i,i,
CC12COC3(C(=O)Nc4ccc(Cl)cc4)CC1CCC32C (configuration not stated),i,i,i,31,i,8.2%,i,i,i,
NC1=NC[C@H](Cc2ccc(O)cc2)N1CCc1cccc2ccccc12,i,i,i,9.6,-12,i,i,i,i,MrgX1 ant reconf=i
COC(=O)c1ccccc1NC(=O)COC(=O)C1CCCCC1,i,i,i,8.3,i,i,i,i,i,
Cc1ccccc1Nc1nc(N)nc(CN2CCN(Cc3ccc4c(c3)OCO4)CC2)n1,i,i,i,8,i,i,i,i,i,
CCOC(=O)C(NC(C)=O)(Nc1ccc(S(=O)(=O)Nc2ccncn2)cc1)C(F)(F)F (configuration not stated),i,i,i,i,i,nt,nt,nt,nt,
CCOc1ccc(CNC(=O)C(=O)c2cn(CC(=O)N3CCOCC3)c3ccccc23)cc1OC,i,i,i,i,i,nt,nt,nt,nt,
O=C(O)C1CCC1C(=O)Nc1nc(-c2ccc(Cl)s2)cs1 (configuration not stated),i,i,i,i,i,nt,nt,nt,nt,
O=C1CNC(=O)/C1=C\N1CCN(C(c2ccccc2)c2ccccc2)CC1,i,i,i,i,i,nt,nt,nt,nt,
COc1cc(/C=C2\SC(=S)N(NS(=O)(=O)c3ccccc3)C2=O)cc(OC)c1OC,i,i,i,i,i,nt,nt,nt,nt,
CCCSc1cc(NCCOC(C)=O)c([N+](=O)[O-])c2nonc12,i,i,i,i,i,nt,nt,nt,nt,
Cc1cc(C)c(NC(N)=S)c(C)c1,i,i,i,i,i,nt,nt,nt,nt,
CN(Cc1ccc(N(C)C)cc1)C(=O)c1cc2ccccc2o1,i,i,i,12,i,8.2%,i,i,i,
COc1ccc(CNc2ncnc3c2[nH]c2ccccc23)cc1,i,i,i,i,i,nt,nt,nt,nt,

# Screening results as filed in PubChem BioAssay.
